Results as given in ChEMBL document CHEMBL3779792, “Anti-proliferative evaluation of monoterpene derivatives against leukemia” (Eur J Med Chem, 2016).
The source made the active and inactive calls. The rule behind the calls is not given here.

Legend:
[1] = Cytotoxicity against human NALM6 cells after 72 hrs by Cell-Titer Glo assay; assay type: functional, cell-based; details: NALM-6, 72 h
[2] = Cytotoxicity against human SEM cells after 72 hrs by Cell-Titer Glo assay; assay type: functional, cell-based
HepG2 = test: Cytotoxicity against human HepG2 cells after 72 hrs by Cell-Titer Glo assay; assay type: functional, cell-based; details: HepG2, 72 h
Raji = test: Cytotoxicity against human Raji cells after 72 hrs by Cell-Titer Glo assay; assay type: functional, cell-based
Jurkat = test: Cytotoxicity against human Jurkat cells after 72 hrs by Cell-Titer Glo assay; assay type: functional, cell-based
BJ = test: Cytotoxicity against human BJ cells after 72 hrs by Cell-Titer Glo assay; assay type: cell-based
HEK293 = test: Cytotoxicity against HEK293 cells after 72 hrs by Cell-Titer Glo assay; assay type: cell-based; details: Homo sapiens, HEK293, 72 h
SEM cells [3] = test: Effect on cell cycle in human SEM cells assessed as accumulation at G0/G1 phase at 8.5 uM after 24 hrs by propidium iodide staining based flow cytometry analysis (reference value: 45.75%); assay type: functional
SEM cells [4] = test: Effect on cell cycle in human SEM cells assessed as accumulation at S phase at 8.5 uM after 24 hrs by propidium iodide staining based flow cytometry analysis (reference value: 46.62%); assay type: functional
NALM-6 [5] = test: Induction of apoptosis in human NALM6 cells assessed as activated caspase3 level at 4.5 uM after 12 hrs by immunoblot analysis; assay type: functional, cell-based
Method in brief: (§1)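 Immunoblots for activated caspase-3, activated caspase-7, and cleaved and uncleaved PARP. Cells were treated for 3, 6, 12 and 24 hr at 8.0 µM (SEM) or 4.5 µM (Nalm06). Negative controls were DMSO vehicle and an analog at 20 µM.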

NALM-6 [6] = test: Induction of apoptosis in human NALM6 cells assessed as activated caspase7 level at 4.5 uM after 6 and 12 hrs by immunoblot analysis; assay type: functional, cell-based; method in brief: as §1
NALM-6 [7] = test: Induction of apoptosis in human NALM6 cells assessed as cleaved PARP level at 4.5 uM measured from 3 to 6 hrs by immunoblot analysis; assay type: functional, cell-based; method in brief: as §1
NALM-6 [8] = test: Induction of apoptosis in human NALM6 cells assessed as cleaved PARP level at 4.5 uM measured after 12 hrs by immunoblot analysis; assay type: functional, cell-based; method in brief: as §1
SEM cells [9] = test: Induction of apoptosis in human SEM cells assessed as activated caspase3 levels at 8 uM after 6 hrs by immunoblot analysis; assay type: functional, cell-based; method in brief: as §1
SEM cells [10] = test: Induction of apoptosis in human SEM cells assessed as activated caspase7 levels at 8 uM after 6 and 12 hrs by immunoblot analysis; assay type: functional, cell-based; method in brief: as §1
SEM cells [11] = test: Induction of apoptosis in human SEM cells assessed as cleaved PARP levels at 8 uM after 3, 6 and 12 hrs by immunoblot analysis; assay type: functional, cell-based; method in brief: as §1
SEM cells [12] = test: Induction of apoptosis in human SEM cells assessed as uncleaved PARP levels at 8 uM after 3 to 12 hrs by immunoblot analysis; assay type: functional, cell-based; method in brief: as §1
[13] = molecular target: T1, c-Jun N-terminal kinase, JNK (Homo sapiens) (UniProt P45983+P53779+P45984); test: Induction of JNK phosphorylation in human SEM cells at 8 uM after 3 to 12 hrs by immunoblot analysis; assay type: cell-based
Method in brief: (§2)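 Immunoblot of phospho-JNK and total JNK after 3, 6, 12 and 24 hr treatment at 8.0 µM (SEM) or 4.5 µM (Nalm06), with DMSO and an analog at 20 µM as negative controls. Quantified as the phospho/total JNK ratio normalized to DMSO (set to 1.0).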

[14] = molecular target: T1, c-Jun N-terminal kinase, JNK (Homo sapiens); test: Induction of JNK phosphorylation in human NALM6 cells at 4.5 uM after 3 to 12 hrs by immunoblot analysis; assay type: cell-based; details: NALM-6; method in brief: as §2
NALM-6 [15] = test: Induction of apoptosis in human NALM6 cells assessed as necrotic cells at 8.5 uM measured after 24 hrs by annexin V-propidium iodide staining based flow cytometric analysis (reference value: 0.0%); assay type: functional
Method in brief: (§3)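 SEM and Nalm06 cells were treated for 24 hr, then stained with fluorochrome-labeled Annexin V and propidium iodide for flow cytometry. Quadrants were scored as viable, early apoptotic, late apoptotic (Q2) and necrotic. DMSO was the negative control and 1 µM staurosporine the positive control. Representative of 3 independent experiments.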

NALM-6 [16] = test: Induction of apoptosis in human NALM6 cells assessed as late apoptotic cells at 8.5 uM measured after 24 hrs by annexin V-propidium iodide staining based flow cytometric analysis (reference value: 4.3%); assay type: functional; method in brief: as §3
NALM-6 [17] = test: Induction of apoptosis in human NALM6 cells assessed as early apoptotic cells at 8.5 uM measured after 24 hrs by annexin V-propidium iodide staining based flow cytometric analysis (reference value: 91.5%); assay type: functional; method in brief: as §3
SEM cells [18] = test: Induction of apoptosis in human SEM cells assessed as necrotic cells at 8 uM measured after 24 hrs by annexin V-propidium iodide staining based flow cytometric analysis (reference value: 0.0%); assay type: functional; method in brief: as §3
SEM cells [19] = test: Induction of apoptosis in human SEM cells assessed as late apoptotic cells at 8 uM measured after 24 hrs by annexin V-propidium iodide staining based flow cytometric analysis (reference value: 7.2%); assay type: functional; method in brief: as §3
SEM cells [20] = test: Induction of apoptosis in human SEM cells assessed as early apoptotic cells at 8 uM measured after 24 hrs by annexin V-propidium iodide staining based flow cytometric analysis (reference value: 85.3%); assay type: functional; method in brief: as §3
SEM cells [21] = test: Induction of apoptosis in human SEM cells assessed as viable cells at 8 uM measured after 24 hrs by annexin V-propidium iodide staining based flow cytometric analysis (reference value: 1.5%); assay type: functional; details: read-out: Activity; method in brief: as §3
SEM cells [22] = test: Induction of apoptosis in human SEM cells assessed as activated caspase7 levels at 8.0 uM after 6 and 12 hrs by immunoblot analysis
SEM cells [23] = test: Effect on cell cycle arrest in human SEM cells assessed as accumulation at G2/M phase at 8.0 uM after 24 hrs by propidium iodide staining based flow cytometry analysis (reference value: 7.63%)

## C=C[C@@](C)(/C=C/c1ccc(O)c(/C=C/C(=O)c2ccccc2)c1)CCC=C(C)C
[1]
  EC50: 4.47 µM
[2]
  EC50: 8 µM
HepG2
  EC50: > 52.1 µM
Raji
  EC50: > 26 µM
Jurkat
  EC50: > 49 µM
BJ
  EC50: > 20 µM
HEK293
  EC50: > 7.41 µM
SEM cells [3]
  Activity: 36.25%
SEM cells [4]
  Activity: 55.75%
NALM-6 [5]
  Activity: Active
NALM-6 [6]
  Activity: Active
NALM-6 [7]
  Activity: inactive
NALM-6 [8]
  Activity: Active
SEM cells [9]
  Activity: Active
SEM cells [10]
  Activity: Active
SEM cells [11]
  Activity: Active
SEM cells [12]
  Activity: inactive
[13]
  Activity: Active
[14]
  Activity: inactive
NALM-6 [15]
  Activity: 0.1%
NALM-6 [16]
  Activity: 81.2%
NALM-6 [17]
  Activity: 2.5%
SEM cells [18]
  Activity: 0%
SEM cells [19]
  Activity: 81.1%
SEM cells [20]
  Activity: 0.9%
SEM cells [21]
  viability at 8 µM: 6.9%
SEM cells [22]
  Activity: Active
SEM cells [23]
  Activity: 8%
